Compound activity deposited in PubChem by Broad Institute.
EWS-Fli block – EWS/Fli-driven NR0B1 reporter inhibitors, primary screen, A673 cells, NR0B1 luciferase, luminescence, MLPCN library; AID 651661, 2012; viability-normalised; inhibition, % at 12.6 µM; 350,000 tested, 0.67% active;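 active = mean inhibition of at least 50% after viability correction, with every replicate also passing that limit; inconclusive = mean reaches 50% but only one of two replicates passes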;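 also: firefly luciferase signal divided by Alamar Blue viability fluorescence both relative to DMSO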
rRNA inh HTS – reduced GFP signal of wild-type E. coli, primary screen, bacterial rRNA inhibitor project, GFP/RFP fluorescence, OD600, single point; E. coli WT GFP vs humanized-ribosome RFP mutants, 24 h; active compounds read low; DMSO median 0, no signal -100; GFP signal change (wild-type ribosome), % (concentration not given with the values); 350,000 tested, 1.6% active;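 active = significant combined selectivity score with lowered wild-type GFP, culture density cut under 30%, mutant RFP and density less affected; inactive = any of these conditions unmet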
E-selectin induc – E-selectin induction in HUVECs, primary screen, imaging, HUVEC, immunofluorescence imaging, single point. P16581. normalized: neutral wells 0, TNF-alpha wells 100. activation, % at 7.58 µM. 260,000 tested, 0.37% active;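 active = mean E-selectin-positive cell signal at least 10% of the positive control, reached in at least 60% of replicates, without over 20% cell loss; inconclusive = no rule given, readout overlaps actives, possibly toxicity-flagged; inactive = the rest, including those meeting only one limit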
Target sequence (P16581 whole entry, looked up): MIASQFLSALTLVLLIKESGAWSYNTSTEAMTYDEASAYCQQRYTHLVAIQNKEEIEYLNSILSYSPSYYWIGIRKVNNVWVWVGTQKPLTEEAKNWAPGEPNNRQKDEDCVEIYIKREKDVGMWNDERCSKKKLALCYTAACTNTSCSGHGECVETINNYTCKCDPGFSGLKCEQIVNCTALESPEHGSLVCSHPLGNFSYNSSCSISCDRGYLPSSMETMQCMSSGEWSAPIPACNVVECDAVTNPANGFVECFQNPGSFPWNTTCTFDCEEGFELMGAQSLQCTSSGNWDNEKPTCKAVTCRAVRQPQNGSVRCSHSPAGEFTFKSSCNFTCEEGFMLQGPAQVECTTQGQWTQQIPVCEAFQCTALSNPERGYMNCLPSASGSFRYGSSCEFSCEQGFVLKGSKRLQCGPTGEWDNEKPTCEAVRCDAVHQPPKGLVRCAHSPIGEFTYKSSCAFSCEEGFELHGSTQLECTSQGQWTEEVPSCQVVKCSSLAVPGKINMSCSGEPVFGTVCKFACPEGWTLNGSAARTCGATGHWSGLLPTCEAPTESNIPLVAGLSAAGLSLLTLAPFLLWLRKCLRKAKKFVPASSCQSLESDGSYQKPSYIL
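Material: HUVEC primary endothelial cells; Amount: 3,000 cells per well; Dosing: single concentration; Medium: EGM-2 growth medium on 0.1% gelatin-coated wells; Read-out basis: percent E-selectin-positive cells; Signal: immunofluorescence imaging; Control set: TNF-alpha, DMSO.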
LGR2 antag – inhibitors of bursicon-induced LGR2 CRE-luciferase signal, primary screen, cell-based, HEK293, CRE-luciferase reporter, bursicon stimulation; Drosophila bursicon receptor LGR2 (rickets); bursicon-stimulated, 4 h; inhibition, % at 9.99 µM; 380,000 tested, 0.35% active; AID 720647, 2013;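 active = drop in luminescence signal, shown as inhibition above about 50% in the replicate tests, limit read from the data, passing the limit was not always enough; inconclusive = probably only some replicates passing the limit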;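 also: agonist challenge used bursicon conditioned medium at about half maximal strength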
AID977621 – growth inhibition of wild-type GFP E. coli, dose response, H69 mutant RFP, cherry-pick; shares compounds with rRNA inh HTS; activity change, negative = inhibition at 50 µM; 1,900 tested, under 10 active; E. coli wild-type GFP strain growth, fluorescence, 24 h;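 active = Wild-type ribosome reporter drop at least double the humanized mutant ribosome reporter drop, growth loss under a set limit; inconclusive = no clear call, values can overlap the other calls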;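 also: wild-type GFP and H69 mutant RFP strains grown together 50/50 in each well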
AID977628 – E. coli growth inhibition, wild-type GFP versus h24 humanized RFP strain, dose response, h24 mutant RFP vs wild-type GFP, cherry-pick. shares compounds with rRNA inh HTS. E. coli WT GFP strain growth, fluorescence, 24 h. 1,900 tested, under 10 active. activity change, negative = inhibition at 50 µM. AID 977628, 2014;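 active = compound lowering the normal-ribosome reporter at least twice as much as the humanized-ribosome reporter, growth loss under a set limit; inconclusive = no clear call, values can overlap the other calls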;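 also: wild-type GFP and h24 humanized RFP strains co-cultured 1 to 1 per well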
* = called active by the depositor; ? = inconclusive; . = no result given; ! = not confirmed by another sample; [ ] = dose if it differs, or a comment. Most compounds without a hit are left out; they make up all but 2.4% or so of the library.

SMILES | EWS-Fli block | rRNA inh HTS | E-selectin induc | LGR2 antag | AID977621 | AID977628
CN1c2ccc(C#Cc3cccnc3)cc2[C@@H]2[C@@H](CCN2C(=O)c2cccc(F)c2)[C@H]1CO | 15.2 | -38.5* | -0.2 | -18.0 | 2.55 | .
COc1ccc(NC(=O)c2ccc(-c3ccc([N+](=O)[O-])cc3)o2)cc1 | -4.3 | -26.2* | 0.2 | -5.1 | . | ?
OC[C@@H]1[C@@H](c2ccccc2)C2(CN(Cc3nccs3)C2)N1Cc1cccnc1 | -5.9 | 0.6 | -0.1 | 7.0 | . | .
Cc1ccc(C(=O)Nc2cccc3[nH]c(C(F)(F)F)nc23)cc1 | 12.6 | -23.5* | . | -12.9 | -7.32 | .
C/C(=N\NC(=O)c1cc(C)[nH]n1)c1cccs1 | -81.1 | 7.0 | . | . | . | .
C[C@@H]1CCCCO[C@H](CN(C)Cc2ccc(C(=O)O)cc2)[C@H](C)CN([C@@H](C)CO)C(=O)c2cc(NS(C)(=O)=O)ccc2O1 | 2.7 | 3.9 | -0.1 | 23.7 | . | .
CCOc1ccccc1/C=C/c1cc(C(=O)O)c2ccccc2n1 | -9.6 | -23.4* | -0.3 | -1.1 | -5.65 | .
O=C(Nc1cccc(O)c1)c1cccc(S(=O)(=O)Nc2cccc(O)c2)c1 | -3.1 | -16.1* | 0.0 | -5.6 | -4.26 | -3.23
COc1cccc(NC(=O)C(C)SCc2ccccc2)c1 (stereo not given) | -29.6 | -25.0* | -0.1 | -12.8 | -0.154 | 0.989
O=C(/C=C/c1ccccc1)Nc1nc(-c2ccncc2)cs1 | -16.0 | 13.2 | -3.7 | -5.9 | . | .
COC(=O)c1cccc(CN2C(=O)SC(Nc3ccc(C)cc3)C2=O)c1 (stereo not given) | 5.9 | -16.5* | . | 2.8 | -20 | ?
COc1ccc(NC(=O)Nc2cccc3c2O[C@@H](CN(C)S(=O)(=O)c2ccc(Cl)cc2)[C@H](C)CN([C@H](C)CO)C3=O)cc1 | -9.0 | -4.2 | 1.8 | -1.9 | . | ?
Cc1noc(C)c1S(=O)(=O)Nc1ccc2c(c1)C(=O)N([C@H](C)CO)C[C@@H](C)[C@@H](CN(C)Cc1ccc(Cl)c(Cl)c1)O2 | 0.7 | -13.6 | . | -6.8 | . | .
CCOC(=O)CC1(Cc2ccccc2)Oc2ccccc2O1 | -1.8 | -6.8 | 0.2 | -13.9 | . | .
O=C(C[C@@H]1CC[C@H](NC(=O)CC2CC2)[C@@H](CO)O1)NCc1ccccc1 | 5.1 | 0.4 | 0.2 | -10.9 | . | .
Cc1cccc(-c2ccc([C@H]3[C@H]4CN(C(=O)c5cnccn5)CC(=O)N4[C@H]3CO)cc2)c1 | . | 2.3 | . | . | . | .
CCc1ccc2[nH]c(C(=O)Nc3ccc4c(c3)OCO4)cc2c1 | -46.8 | -26.0* | 24.6 | -18.2 | -12.7 | ?
Cc1ccc(CS(=O)(=O)c2ncc(Cl)c(C(=O)Nc3ccc(OC(F)F)cc3)n2)cc1 | 48.9 | 11.9 | 7.7 | -32.4 | . | .
C[C@H](CO)N1C[C@H](C)[C@@H](CN(C)C(=O)CCCN(C)C)OCCCC[C@H](C)Oc2ccc(NC(=O)Nc3cccc4ccccc34)cc2C1=O | 0.1 | -1.6 | 0.1 | -3.6 | -7.84 | ?
COc1cc(C(=O)NCCc2c[nH]c3ccccc23)ccc1OCc1c(C)noc1C | 25.7 | -38.2* | -0.2 | 2.9 | -12.9 | ?
C[n+]1ccccc1/C=C/c1cc(Br)ccc1O | -16.7 | -21.3* | . | -6.7 | . | ?
CC(=O)Nc1cccc(C(=O)/C=C/c2ccc(F)cc2)c1 | 36.9 | -1.4 | . | 7.4 | . | .
C[C@H](NC(=O)C[C@H]1C=C[C@H](NC(=O)C2CC2)[C@H](CO)O1)c1ccccc1 | -2.4 | 3.6 | -0.2 | 14.9 | . | .
O=C(NCC1CC1)[C@H]1[C@H](CO)[C@H]2Cn3c(ccc(-c4cccnc4)c3=O)[C@H]2N1C(=O)NC1CCCC1 | -10.6 | 1.2 | 0.5 | 10.4 | . | .
COc1ccc(NC(=O)c2ccc3c(c2)N(C)CCS3)cc1 | -68.5 | -0.7 | 0.0 | -61.8 | . | .
SMILES | EWS-Fli block | rRNA inh HTS | E-selectin induc | LGR2 antag | AID977621 | AID977628
CN(C)CCCN(C(=O)COc1ccc(Cl)cc1)c1nc2ccc(F)cc2s1 | -5.3 | -23.4* | 0.0 | -5.2 | -6.28 | -4.44
NS(=O)(=O)c1ccc(Sc2ccccn2)c([N+](=O)[O-])c1 | 6.8 | 9.3 | . | -8.8 | . | .
C(=C\c1ccc(C2[C@H]3CNC[C@@H]2N3Cc2nccs2)cc1)/c1ccccc1 (stereo not given in full) | 18.2 | -21.1*! | 0.5 | -8.4 | . | ?
S=c1[nH]nc(-c2ccc3ccccc3n2)n1-c1ccc(Cl)cc1 | . | . | . | 2.1 | . | .
Cc1ccc2cccc(OCc3ccccc3)c2n1 | 6.3 | -26.3* | 0.1 | . | -10.5 | -8.02
O=C(Nc1ccc(-c2nnc3n2CCCCC3)cc1)c1cc2ccccc2o1 | -8.2 | -20.4* | . | . | -7.44 | -3.19
O=C(NCC[C@H]1CC[C@H](NC(=O)C2CCCC2)[C@@H](CO)O1)c1cnccn1 | -1.0 | 4.4 | -0.1 | -3.8 | . | .
C[C@@H]1CCCCO[C@@H](CN(C)C(=O)NC2CCCCC2)[C@@H](C)CN([C@@H](C)CO)C(=O)c2cc(NC(=O)CCC(F)(F)F)ccc2O1 | -2.0 | 2.6 | 0.0 | -16.1 | . | .
COc1ccc(CNc2cc([N+](=O)[O-])ccc2OC)cc1 | -0.3 | -20.8* | . | -6.0 | -6.37 | .
COc1ccc(NC(=O)Nc2cccc3c2O[C@H](CN(C)S(=O)(=O)c2ccc(Cl)cc2)[C@@H](C)CN([C@H](C)CO)C3=O)cc1 | -8.2 | -5.1 | 0.1 | 16.7 | . | ?
Nc1c(C(=O)NCc2ccccc2)c2nc3ccccc3nc2n1CCCN1CCOCC1 | 10.1 | 0.1 | . | 0.7 | . | .
Cc1noc(C)c1NC(=O)N(C)C[C@H]1OCCCC[C@@H](C)Oc2ccc(NC(=O)Nc3ccc4c(c3)OCO4)cc2C(=O)N([C@@H](C)CO)C[C@H]1C | 5.6 | 1.7 | -0.1 | 24.6 | . | .
Cc1noc(C)c1NC(=O)Nc1ccc2c(c1)C(=O)N([C@H](C)CO)C[C@H](C)[C@@H](CN(C)C(=O)Nc1ccc3c(c1)OCO3)OCCCC[C@H](C)O2 | -2.7 | -2.8 | -0.1 | 3.4 | -7.71 | ?
